Results on five compounds are retold here after ChEMBL document CHEMBL1152488, “Synthesis and evaluation of pyrido[1,2-a]pyrimidines as inhibitors of nitric oxide synthases” (Eur J Med Chem, 2009).

Each structure is given as a SMILES string.

Series [1] has as its target T1, Nitric oxide synthase, inducible (Mus musculus) (UniProt P29477).
T1 sequence (whole entry): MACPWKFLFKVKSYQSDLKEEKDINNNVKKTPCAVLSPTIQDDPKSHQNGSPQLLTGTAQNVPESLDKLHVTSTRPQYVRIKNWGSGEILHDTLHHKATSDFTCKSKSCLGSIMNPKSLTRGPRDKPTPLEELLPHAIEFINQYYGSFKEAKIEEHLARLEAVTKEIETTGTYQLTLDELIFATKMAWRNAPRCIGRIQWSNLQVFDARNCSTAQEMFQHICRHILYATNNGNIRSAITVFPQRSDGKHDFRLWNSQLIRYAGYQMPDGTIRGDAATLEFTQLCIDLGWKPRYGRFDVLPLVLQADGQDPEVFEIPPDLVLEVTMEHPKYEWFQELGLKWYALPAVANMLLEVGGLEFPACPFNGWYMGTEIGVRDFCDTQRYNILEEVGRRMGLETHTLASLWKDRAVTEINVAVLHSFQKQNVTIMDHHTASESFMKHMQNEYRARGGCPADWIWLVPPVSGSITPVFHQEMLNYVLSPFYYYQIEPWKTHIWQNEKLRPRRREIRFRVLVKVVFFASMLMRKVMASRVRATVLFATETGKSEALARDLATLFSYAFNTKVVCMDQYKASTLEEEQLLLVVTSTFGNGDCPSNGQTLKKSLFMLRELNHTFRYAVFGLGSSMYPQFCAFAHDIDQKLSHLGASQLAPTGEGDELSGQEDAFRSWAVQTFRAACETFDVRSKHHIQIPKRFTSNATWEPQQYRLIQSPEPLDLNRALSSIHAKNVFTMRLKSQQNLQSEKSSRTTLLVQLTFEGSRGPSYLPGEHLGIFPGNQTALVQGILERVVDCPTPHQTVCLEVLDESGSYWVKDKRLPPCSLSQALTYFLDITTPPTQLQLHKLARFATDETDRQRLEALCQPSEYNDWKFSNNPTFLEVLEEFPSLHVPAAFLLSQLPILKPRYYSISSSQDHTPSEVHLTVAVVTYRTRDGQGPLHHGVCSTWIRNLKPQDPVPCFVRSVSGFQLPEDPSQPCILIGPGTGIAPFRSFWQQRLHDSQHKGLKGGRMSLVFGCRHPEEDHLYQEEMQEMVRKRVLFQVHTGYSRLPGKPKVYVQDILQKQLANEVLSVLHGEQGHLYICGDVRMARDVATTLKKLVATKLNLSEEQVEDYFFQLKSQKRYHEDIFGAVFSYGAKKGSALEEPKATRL
Briefly: Inhibition of mouse iNOS expressed in insect Sf9 cells assessed as residual activity at 100 uM by Griess assay relative to control. Summed up:
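Murine iNOS produced in Sf9 insect cells. Buffer: 50 mM triethanolamine pH 7.5, 1 mM CHAPS, 10 mM 2-mercaptoethanol, 0.5 mM EDTA. Additions: 1 mM Mg2+, 5 µM FAD, 5 µM FMN, 0.5 mM NADPH, 10 µM H4B, 10 µg/ml CaM, 1 mM L-arginine. Compound at 100 µM final, 37 °C for 20 min. NADPH removed with LDH/pyruvate, then Griess read at 543 nm. Values are % of 1% DMSO control, 5 experiments.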
(Nitrite, measured by Griess reagent, commonly stands in for NO production.)

The target in series [2] is T2, Nitric oxide synthase 3 (Bos taurus) (UniProt P29473).
T2 sequence (whole entry): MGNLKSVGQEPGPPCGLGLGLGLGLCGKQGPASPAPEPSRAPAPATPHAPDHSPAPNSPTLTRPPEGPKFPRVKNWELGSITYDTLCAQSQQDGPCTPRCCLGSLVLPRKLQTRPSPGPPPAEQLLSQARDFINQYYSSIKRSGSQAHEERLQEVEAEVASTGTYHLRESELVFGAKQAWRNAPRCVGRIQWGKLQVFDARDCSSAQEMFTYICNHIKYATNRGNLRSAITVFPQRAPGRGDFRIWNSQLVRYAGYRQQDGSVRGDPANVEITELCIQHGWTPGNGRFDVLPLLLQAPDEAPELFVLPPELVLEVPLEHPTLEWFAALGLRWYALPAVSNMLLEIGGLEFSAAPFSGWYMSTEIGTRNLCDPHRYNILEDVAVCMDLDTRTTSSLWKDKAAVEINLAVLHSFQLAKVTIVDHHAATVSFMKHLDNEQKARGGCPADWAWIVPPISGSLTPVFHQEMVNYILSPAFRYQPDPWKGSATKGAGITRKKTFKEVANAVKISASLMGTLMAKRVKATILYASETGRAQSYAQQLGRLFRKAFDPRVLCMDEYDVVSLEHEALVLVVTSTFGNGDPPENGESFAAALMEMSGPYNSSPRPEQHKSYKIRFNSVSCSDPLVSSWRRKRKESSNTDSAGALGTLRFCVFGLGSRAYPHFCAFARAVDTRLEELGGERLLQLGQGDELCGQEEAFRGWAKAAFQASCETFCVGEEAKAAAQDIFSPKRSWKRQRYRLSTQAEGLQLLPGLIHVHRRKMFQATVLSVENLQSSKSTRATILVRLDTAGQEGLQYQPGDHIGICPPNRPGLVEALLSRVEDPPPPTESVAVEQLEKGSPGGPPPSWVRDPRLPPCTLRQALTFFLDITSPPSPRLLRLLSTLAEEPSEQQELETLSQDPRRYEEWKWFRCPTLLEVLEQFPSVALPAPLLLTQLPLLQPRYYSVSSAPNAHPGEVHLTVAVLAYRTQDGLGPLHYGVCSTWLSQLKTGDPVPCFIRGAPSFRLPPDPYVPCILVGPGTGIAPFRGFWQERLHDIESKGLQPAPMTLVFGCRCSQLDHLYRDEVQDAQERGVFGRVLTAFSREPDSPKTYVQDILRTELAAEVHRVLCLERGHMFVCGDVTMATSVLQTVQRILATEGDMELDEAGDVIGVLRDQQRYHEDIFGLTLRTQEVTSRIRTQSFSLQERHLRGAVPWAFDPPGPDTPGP
Briefly: Inhibition of bovine eNOS expressed in insect Sf9 cells assessed as residual activity at 100 uM by Griess assay relative to control. The method in brief: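 Bovine eNOS from Sf9 cells. Reaction: triethanolamine buffer pH 7.5, 0.5 mM Ca2+, 10 µg/ml CaM, 10 µM H4B, FAD, FMN, 0.5 mM NADPH, 1 mM L-arginine, with 100 µM compound, 20 min at 37 °C. After NADPH removal by LDH/pyruvate, nitrite measured by Griess at 543 nm. Expressed as % residual activity versus 1% DMSO control, 5 experiments.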

Series [3] deals with Nitric oxide synthase 1 (Rattus norvegicus) (UniProt P29476). Briefly: Inhibition of rat recombinant nNOS expressed in Saccharomyces cerevisiae assessed as conversion of [gamma-14C]L-arginine to [14C]L-citrulline at 100 uM by radioactive assay relative to control. The arrangement: scale not given: the % may be the effect or the level left. The method in brief: (§1)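 Purified enzymes: rat nNOS from S. cerevisiae, murine iNOS and bovine eNOS from E. coli. Reaction 5 min at 37 °C in 50 mM Hepes pH 7.4 with DTT, 1 mM NADPH, H4B, FAD, FMN, [14C]L-arginine (2.5 µM L-arginine) and 100 µM compound in 1% DMSO. nNOS/eNOS also got 1 mM CaCl2 and CaM, which iNOS lacked. [14C]citrulline isolated on Dowex and counted by scintillation; % of DMSO control, n=3.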
Nitric oxide synthase 1 (Rattus norvegicus), sequence (P29476 whole entry): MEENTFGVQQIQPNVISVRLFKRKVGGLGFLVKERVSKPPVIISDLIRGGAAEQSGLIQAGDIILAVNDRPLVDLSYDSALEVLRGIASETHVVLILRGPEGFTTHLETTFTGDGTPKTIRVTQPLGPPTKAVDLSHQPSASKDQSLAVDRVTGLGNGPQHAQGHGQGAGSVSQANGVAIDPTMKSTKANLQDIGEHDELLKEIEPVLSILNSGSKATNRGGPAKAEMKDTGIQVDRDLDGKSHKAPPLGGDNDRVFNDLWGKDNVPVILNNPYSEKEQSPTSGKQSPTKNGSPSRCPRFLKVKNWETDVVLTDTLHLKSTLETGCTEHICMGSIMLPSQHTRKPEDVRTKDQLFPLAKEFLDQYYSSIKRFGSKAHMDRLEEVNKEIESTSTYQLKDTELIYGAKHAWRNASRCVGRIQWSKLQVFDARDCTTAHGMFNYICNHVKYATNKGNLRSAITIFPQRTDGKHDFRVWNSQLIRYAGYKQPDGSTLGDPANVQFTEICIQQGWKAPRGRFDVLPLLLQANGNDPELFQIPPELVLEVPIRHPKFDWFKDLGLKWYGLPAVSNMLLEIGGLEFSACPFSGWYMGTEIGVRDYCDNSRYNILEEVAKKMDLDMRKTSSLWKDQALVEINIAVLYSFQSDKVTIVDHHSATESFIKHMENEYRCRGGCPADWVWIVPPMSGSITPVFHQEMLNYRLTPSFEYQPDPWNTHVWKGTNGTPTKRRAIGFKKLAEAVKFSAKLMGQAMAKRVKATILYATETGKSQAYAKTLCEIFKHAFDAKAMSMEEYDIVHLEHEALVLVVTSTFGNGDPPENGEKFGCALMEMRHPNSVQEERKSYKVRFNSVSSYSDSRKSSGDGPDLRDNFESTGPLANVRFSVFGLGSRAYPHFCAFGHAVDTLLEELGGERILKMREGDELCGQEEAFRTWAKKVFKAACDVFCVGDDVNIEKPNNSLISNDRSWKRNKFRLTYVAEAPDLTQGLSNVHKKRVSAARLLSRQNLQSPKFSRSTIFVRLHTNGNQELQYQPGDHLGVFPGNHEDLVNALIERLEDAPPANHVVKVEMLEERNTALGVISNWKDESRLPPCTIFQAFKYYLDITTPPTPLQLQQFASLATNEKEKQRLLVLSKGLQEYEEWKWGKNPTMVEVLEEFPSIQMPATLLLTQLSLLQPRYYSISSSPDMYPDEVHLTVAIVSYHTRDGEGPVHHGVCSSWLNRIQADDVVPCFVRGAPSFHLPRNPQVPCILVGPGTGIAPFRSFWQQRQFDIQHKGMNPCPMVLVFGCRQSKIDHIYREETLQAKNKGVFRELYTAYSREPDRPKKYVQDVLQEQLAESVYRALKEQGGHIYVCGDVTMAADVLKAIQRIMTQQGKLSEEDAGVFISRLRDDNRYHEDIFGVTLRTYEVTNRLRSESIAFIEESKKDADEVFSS

Series [4] has as its target T1, Nitric oxide synthase, inducible (Mus musculus). The series is described as follows: Inhibition of mouse recombinant iNOS expressed in Escherichia coli assessed as conversion of [gamma-14C]L-arginine to [14C]L-citrulline at 100 uM by radioactive assay relative to control. The arrangement: scale not given: the % may be the effect or the level left. The method in brief:
as §1

The target of series [5] is T2, Nitric oxide synthase 3 (Bos taurus). Briefly: Inhibition of bovine recombinant eNOS expressed in Escherichia coli assessed as conversion of [gamma-14C]L-arginine to [14C]L-citrulline at 100 uM by radioactive assay relative to control. The arrangement: scale not given: the % may be the effect or the level left. The method in brief: as §1
Series [6] concerns the target T1, Nitric oxide synthase, inducible (Mus musculus). The series is described as follows: Inhibition of mouse recombinant iNOS expressed in Escherichia coli assessed as NADPH consumption at 100 uM after 2 mins by spectrophotometry. Summed up:
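Murine iNOS from E. coli (15–50 nM final) in 50 mM Hepes pH 7.4 with 5 mM DTT, 100 µM CaCl2, 200 µM NADPH, 10 µM H4B, 100 µM L-arginine and 100 µM compound. Cofactors and compound preincubated 2 min at 37 °C, enzyme added, and A340 followed for 3 min (ε 6.2 mM-1 cm-1). Given as % of 1% DMSO control NADPH oxidase rate.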

Series [7] has the same target. The series is described as follows: Inhibition of iNOS in LPS and IFN-gamma-stimulated mouse RAW264.7 cells assessed as inhibition of nitrite accumulation at 100 uM after 15 hrs by Griess assay. It counts as cell-based. Summed up: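 RAW 264.7 macrophages seeded at 100,000 cells/well in RPMI 1640 with 5% FCS and grown 24 h. Stimulated with 40 U/ml γ-IFN and 50 ng/ml LPS, with compound at 100 µM in 1% DMSO, for 15 h at 37 °C. Supernatant nitrite measured with Griess reagent at 550 nm against an NaNO2 calibration; 6–8 determinations.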

The next series relates to RAW264.7. Briefly: Cytotoxicity against mouse RAW264.7 cells at 100 uM. It counts as cell-based. Particulars: raw264.7, 100 µM.
The nature of series [8]: Lipophilicity, log D at pH 7.4 by HPLC method. The note with it: buffer.

As a reminder, the inhibition is the relative decrease from the control value, in per cent. In general, logD refers to lipophilicity at a set pH, counting ionised and neutral species.

Consider `Cc1ccc(C(=O)C2CN=C3C=CC=CN3C2)cc1.[O-][Cl+3]([O-])([O-])O` (stereo not given), for which the Activity in series [1] is 86%; in [2], 94%; in series [3] it was 92%; in series [4], 100%; in [5], 100%; in the series with RAW264.7 it was “Non-toxic”. Also, in series [6], the Remaining NADPH oxidation rate (% of DMSO control) is 91%. Further, the inhibition in series [7] was determined as 60%.

With `COc1ccc(C(=O)C2CN=C3C(C)=CC=CN3C2)cc1OC` (stereo not given), the Activity was 102% in series [1]; 95% in series [2]; 48% in series [3]; 96% in [4]; 94% in series [5]; “Non-toxic” with RAW264.7. Further, the Remaining NADPH oxidation rate (% of DMSO control) in series [6] worked out at 89%. Besides, the inhibition in [7] was found to be 67%.

With `CC1=CC=CC2=NCC(C(=O)c3ccccc3)CN12` (stereo not given), the Activity in [1] was found to be 104%; in series [2] it was 93%. Also, the log distribution coefficient (logD) in series [8] amounted to 1.5.

Consider `COc1ccc(C(=O)C2CN=C3C=CC=CN3C2)cc1` (stereo not given), for which the Activity stood at 100% in series [1] and 90% in series [2]. The logD in series [8] was 1.5.

With `CC1=CC=CN2CC(C(=O)c3ccc(C)cc3)CN=C12` (stereo not given), the Activity was found to be 100% in series [1] and 93% in series [2]. In addition, the logD in series [8] was 1.6.
